From PMC6863055 (Dalton transactions (Cambridge, England : 2003), 2019)
Where two headings read alike, the source gives them in different places. Marks after values point to notes of the source that are not given here.

Legend:
[1] = ref [51], [52]; cited from earlier work
[2] = Formation constants with Mg2+; type: binding; settings: Mg^2+; I=0.15 M NaCl, T=298 K
Procedure, shortened: (§1)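 Complexes were studied by direct pH-potentiometric titration at 1:1 and 2:1 metal-to-ligand ratios, with 150–200 data pairs and 1 min equilibration per point. With metal in excess, titration continued until precipitate appeared (pH 7–9). Samples were at 25 °C, 0.15 M NaCl, under N2, with a calibrated electrode and [H+] corrected by the Irving method.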

[3] = Zn^2+, cited from earlier work
[4] = Protonation constants by pH-potentiometric titration; type: physicochemical
Procedure, shortened: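 Test compound (2.28 mM) titrated directly with standardized NaOH over pH 1.80–12.00. Samples were 6.00 mL, thermostatted at 25 °C, held at 0.15 M NaCl, stirred under N2. The electrode was calibrated with KH-phthalate (pH 4.005) and borax (pH 9.177) buffers. [H+] was obtained by the Irving method (pKw 13.820). Protonation constants come from fitting the pH-potentiometric data.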

[5] = Cu^2+, cited from earlier work; for log β [ML]/[M][L]: I=0.5 M, NaNO3, ref [57]
[6] = Metabolic stability in mouse hepatocytes; type: in vitro ADME
Procedure, shortened: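 Murine hepatocytes (1×10^6/mL) incubated with test compound (2 µM final, DMSO stock) for 0–240 min at 37 °C, 5% CO2. Reactions were quenched with two volumes of acetonitrile containing 0.15% formic acid and tolbutamide internal standard, then analysed by LC-MS/MS. % remaining is relative to T0. Half-life = 0.693/slope of ln % remaining versus time; CLint was taken from the slope of ln peak-area ratio versus time.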

[7] = Formation constants with Ca2+; type: binding; settings: Ca^2+; I=0.15 M NaCl, T=298 K
Procedure, shortened: as §1

[8] = Formation constants with Cu2+; type: binding; settings: Cu^2+, I=0.15 M NaCl, T=298 K
[9] = Metabolic stability in mouse liver microsomes; type: in vitro ADME; settings: murine liver microsomes
Procedure, shortened: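 Male ICR/CD-1 mouse liver microsomes (0.25 mg) in 50 mM Tris pH 7.5 with test compound at 2 µM final (DMSO stock). Incubated at 37 °C with shaking and an NADPH-regenerating system (NADP, glucose-6-phosphate, G6P dehydrogenase). Time points were quenched with acetonitrile, 0.2% formic acid and tolbutamide internal standard; the T0 sample was quenched before compound or cofactors were added. Parent was measured by LC-MS/MS (223.1→180.1). Half-life = 0.693/slope of ln % remaining versus time.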

FRDA cells = settings: at 125 nM; toxicity induced by BSO in FRDA cells; ref [5]; cited from earlier work
[10] = Formation constants with Zn2+; type: binding; settings: Zn^2+; I=0.15 M NaCl, T=298 K
Procedure, shortened: as §1

[11] = Mg^2+; I=0.5 M, KNO3; ref [53]; cited from earlier work
[12] = Ca^2+, I=0.1 M, NaNO3, ref [54], cited from earlier work
[13] = I=0.15 M, NaClO4; ref [45]; cited from earlier work

Oc1cccnc1 [3-pyridol]
acidity constant of aromatic -OH functionality [1]: 8.72

Oc1ccncc1 [4-pyridol]
acidity constant of aromatic -OH functionality [1]: 11.09

c1cc2nc(c1)CNCCNCCNC2 [L1, 3,6,9,15-tetraazabicyclo[9.3.1]penta-deca-1(15),11,13-triene]
log β [ML]/[M][L] [2]: 4.04(2)
log β [ML]/[M][L] ([3]; I=0.5 M, KNO3, ref [47]): 14.40^f
log β [ML]/[M][L][OH^−] ([3]; I=0.5 M, KNO3, ref [47]): 8.50^f
log K1^H (protonation constant) ([4]; I=0.15 M NaCl, T=298 K): 11.37 (1)
log K2^H (protonation constant) ([4]; I=0.15 M NaCl, T=298 K): 8.22(5)
∑ log KN-donors ([4]; I=0.15 M NaCl, T=298 K): 21.20
log K3^H (protonation constant) ([4]; I=0.15 M NaCl, T=298 K, for L2 and L3 the pyridol -OH): 1.61(5)
log β [ML]/[M][L][OH^−] ([5]; previously described by others, ref [47], [57], [58], [62]): 7.48^c

Oc1cc2nc(c1)CNCCNCCNC2 [L2, 3,6,9,15-tetraazabicyclo[9.3.1]penta-deca-1(15),11,13-trien-13-ol]
calculated Clint ([6]; murine hepatocytes): < 0.02 µL/min/million cells
clearance classification ([6]; murine hepatocytes): low clearance
half-life ([6]; murine hepatocytes 1×10^6/mL, 2 µM, 0–240 min): greater than 240 min
% depleted over the time course of the experiment ([6]; murine hepatocytes, 0–240 min): 2–9%
log β [MHL]/[M][L][H^+] [2]: 13.53(2)
log β [ML]/[M][L] [2]: 4.96(1)
log β [MHL]/[M][L][H^+] [7]: 13.66(5)
log β [MHL]/[M][L][H^+] [8]: 25.79(3)
log β [ML]/[M][L] [8]: 19.16(11)
log β [ML]/[M][L][OH^−] [8]: 8.55(13)
log β [MH2L]/[M][L][H^+]^2 ([8]; determined by direct UV-vis titration): 28.38(5)^a
% of molecule retained at termination of the experiment ([9]; NADPH regenerating system, 2 µM): 65%
in vitro half-life ([9]; NADPH regenerating system, 2 µM, substrate depletion): greater than 120 min
clearance classification ([9]; Phase I): low-moderate clearance
isoelectric point (pI) [4]: 10.31
log K1^H (protonation constant) ([4]; I=0.15 M NaCl, T=298 K): 11.56(3)
log K2^H (protonation constant) ([4]; I=0.15 M NaCl, T=298 K): 9.05(5)
log K4^H (protonation constant) ([4]; I=0.15 M NaCl, T=298 K): 1.68(5)
∑ log KN-donors ([4]; I=0.15 M NaCl, T=298 K): 22.29
fraction of [H2(L2)]^+ species in solution ([4]; at biological pH): 97%
quenching of radical based toxicity (FRDA cells): 100%
log β [MH2L]/[M][L][H^+]^2 [10]: 25.72(7)
log β [MHL]/[M][L][H^+] [10]: 23.02(3)
log β [ML]/[M][L] [10]: 17.18(7)
log β [ML]/[M][L][OH^−] [10]: 8.92(9)

C1CNCCNCCNCCN1 [cyclen]
log β [ML]/[M][L] [11]: 2.25^a
log β [ML]/[M][L] [12]: 3.12
log β [ML]/[M][L] ([12]; listed as Cyclen): 3.12^b
log K1^H (protonation constant) [13]: 10.66
log K2^H (protonation constant) [13]: 9.69
log K3^H (protonation constant) [13]: 1.41
∑ log KN-donors [13]: 21.76
log β [ML]/[M][L] ([3]; ref [58]): 16.2^e
log β [ML]/[M][L] [5]: 23.3
log β [ML]/[M][L] ([5]; listed as Cyclen): 23.3^d
